Experimental data taken from ChEMBL document CHEMBL1145100, “Structure-activity relationship of imidazo[1,2-a]pyridines as ligands for detecting beta-amyloid plaques in the brain” (J Med Chem, 2003).

Target: Amyloid-beta precursor protein (Homo sapiens, UniProt P05067)
Test: Inhibition constant against [125I]-7 (TZDM) binding to Amyloid beta 1-40 aggregates
Summary of the method: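 Abeta40 peptide aggregated at 0.5 mg/mL in pH 7.4 buffer (10 mM sodium phosphate, 1 mM EDTA), 37 °C for 36-42 h with shaking. Competition in 1 mL of 40% EtOH: fibrils 10-50 nM final, radiotracer 0.05 nM, inhibitors 10^-5 to 10^-10 M. Nonspecific binding with 2 µM thioflavin-T. Incubated 3 h at room temperature, then GF/B filtration with 10% ethanol washes and gamma counting. Ki from nonlinear regression.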

Chain of Amyloid-beta precursor protein (P05067 whole entry): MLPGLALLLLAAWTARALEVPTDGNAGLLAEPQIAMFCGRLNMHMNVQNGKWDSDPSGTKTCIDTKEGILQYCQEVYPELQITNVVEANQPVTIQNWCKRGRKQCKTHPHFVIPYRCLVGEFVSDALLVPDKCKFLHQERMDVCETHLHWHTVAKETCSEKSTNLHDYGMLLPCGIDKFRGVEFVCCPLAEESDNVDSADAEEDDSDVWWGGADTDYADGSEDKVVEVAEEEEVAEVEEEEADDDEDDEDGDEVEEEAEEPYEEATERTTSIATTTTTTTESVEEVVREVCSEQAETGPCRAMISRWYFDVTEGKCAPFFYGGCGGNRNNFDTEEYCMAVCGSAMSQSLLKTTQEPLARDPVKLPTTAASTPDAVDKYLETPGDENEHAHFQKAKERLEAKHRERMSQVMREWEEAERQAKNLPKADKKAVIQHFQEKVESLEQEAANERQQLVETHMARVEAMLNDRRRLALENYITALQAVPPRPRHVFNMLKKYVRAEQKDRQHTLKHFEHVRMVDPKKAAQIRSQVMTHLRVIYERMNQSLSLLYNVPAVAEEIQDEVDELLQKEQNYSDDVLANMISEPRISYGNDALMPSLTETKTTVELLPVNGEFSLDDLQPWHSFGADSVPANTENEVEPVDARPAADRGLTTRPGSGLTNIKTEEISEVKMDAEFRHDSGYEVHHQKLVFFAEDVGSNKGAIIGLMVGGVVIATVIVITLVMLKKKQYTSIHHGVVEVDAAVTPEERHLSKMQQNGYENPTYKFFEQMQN

CN(C)c1ccc(-c2cn3ccccc3n2)cc1
Ki: > 2000 nM
